Published values from different studies.
Protocols differ between the studies behind these lines.
OPRM1: Mu-type opioid receptor (OPRM1, Homo sapiens, UniProt P35372)
Slc6a4: Sodium-dependent serotonin transporter (Slc6a4, Rattus norvegicus, UniProt P31652)
CYP2A6: Cytochrome P450 2A6 (CYP2A6, Homo sapiens, UniProt P11509)

Cc1cc2c(NC(=O)c3cccc(C(=O)O)c3)cccc2nn1 — Kd (Bromodomain-containing protein 4, BD1 (BRD4, Homo sapiens, UniProt O60885); binding, competition with immobilised ligand): 41 µM
CCCCN1CCC(COC(=O)c2ccc(N)c(OCF)c2)CC1 — Ki (OPRM1; cell-free assay, radioligand): > 10 µM
CN(C)c1ccc(C(CNC(=O)c2ccc(Br)cc2)N(C)C)cc1 (centres unmarked) — Ki (Slc6a4; ligand displacement, radioligand): 0.305 µM
O=c1cc(-c2ccccc2)oc2c1ccc1ccccc12 — Ki (CYP2A6; enzyme activity, inhibitor; 6 min, pH 7.6): > 25 µM
COc1cc2c(cc1OC)C(=O)N(CCCCN1C(=O)/C(=N\NC(=S)N(C)C)c3ccccc31)CC2 — EC50 (ATP-dependent translocase ABCB1 (ABCB1, Homo sapiens, UniProt P08183); transporter efflux, inhibitor, fluorescence; MDCK-MDR1): 11 µM
OC[C@@]12C[C@@H]1[C@@H](n1cnc3c(NC(C4CCCC4)C4CCCC4)nc(Cl)nc31)[C@H](O)[C@@H]2O — Ki (OPRM1; cell-free assay, radioligand): 3.5 µM
C#Cc1ccc2c(=O)cc(-c3ccccc3)oc2c1 — Ki (CYP2A6; enzyme activity, inhibitor; 6 min, pH 7.6): > 25 µM
Cc1cc2nc3c(=O)[nH]c(=O)nc-3n(C[C@H](O)[C@H](O)[C@H](O)COP(=O)(O)OP(=O)(O)OC[C@H]3O[C@@H](n4cnc5c(N)ncnc54)[C@H](O)[C@@H]3O)c2cc1C — Kd (Far upstream element-binding protein 2 (KHSRP, Homo sapiens, UniProt Q92945); binding; lysate): 0.026 µM
COc1cc(C2Oc3c(OC)cccc3C3CC(c4cc(C)ccc4O)=NN32)ccc1O (centres unmarked) — Kd (Prostaglandin E synthase 3 (Homo sapiens, UniProt Q15185); binding, MST): 1.18 µM
C#Cc1cccc2oc(-c3ccccc3)cc(=O)c12 — Ki (CYP2A6; enzyme activity, inhibitor; 6 min, pH 7.6): > 25 µM
CN(C)CCN(Cc1ccccc1)Cc1c(F)cccc1Cl — Ki (Slc6a4; ligand displacement, radioligand): 0.212 µM
O=C(NCC1CC1)c1cc(N2CC[C@H](O)C2)nc(N2CCC[C@@H](c3ccccc3)C2)n1 — Ki (N-acyl-phosphatidylethanolamine-hydrolyzing phospholipase D (Napepld, Mus musculus, UniProt Q8BH82); enzyme activity, inhibitor, fluorescence): 0.18 µM
C#Cc1ccc2oc(-c3ccccc3)cc(=O)c2c1 — Ki (CYP2A6; enzyme activity, inhibitor; 6 min, pH 7.6): > 25 µM
Cc1occc(=S)c1O — Ki (Carbonic anhydrase 15 (Mus musculus, UniProt Q99N23); enzyme activity, inhibitor, stopped-flow): 3.1 µM
Cc1cc(N)nc(CCc2cccc([C@@H](N)Cc3cc(C)cc(N)n3)c2)c1 — Ki (Nitric oxide synthase 1 (Nos1, Rattus norvegicus, UniProt P29476); enzyme activity, inhibitor): ~0.1 µM
CC1=CC(=O)CC(C)(C)[C@@]1(O)/C=C/C(C)=C\C(=O)O — Kd (PYL1 (Arabidopsis thaliana, UniProt Q8VZS8); binding, MST): 63.7 µM
CC(=O)N[C@H](C(=O)N1C[C@H](O)C[C@H]1C(=O)NCc1ccc(-c2scnc2C)cc1)C(C)(C)SCCCCCCNC(=O)C[C@@H]1N=C(c2ccc(Cl)cc2)c2c(sc(C)c2C)-n2c(C)nnc21 — Kd (Bromodomain-containing protein 4, BD2 (BRD4, Homo sapiens, UniProt O60885); binding): 0.044 µM
